Assay results reported in ChEMBL document CHEMBL1149120, “Discovery of potent inhibitors of dihydroneopterin aldolase using CrystaLEAD high-throughput X-ray crystallographic screening and structure-directed lead optimization” (J Med Chem, 2004).

Assay: Inhibition of Staphylococcus aureus 7,8-dihydroneopterin aldolase
Procedure, shortened: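 DHNA expressed in E. coli BL21(DE3) and purified by DEAE, Q-Sepharose and S300 chromatography; 50 nM enzyme with 4 µM 7,8-dihydroneopterin in 20 mM HEPES pH 7.4, 150 mM NaCl, ambient temperature (~29 °C). IC50 is the concentration halving the initial rate.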

Structure (SMILES)	IC50
Nc1nc(O)c2nn(-c3cccc(C(=O)NCc4cc(C(F)(F)F)cc(C(F)(F)F)c4)c3)nc2n1	1000 nM
Nc1nc(O)c2nn(-c3cccc(C(=O)NCC4(O)CCCCC4)c3)nc2n1	740 nM
Nc1nc(O)c2nn(-c3cccc(C(=O)NCCCO)c3)nc2n1	2300 nM
Nc1nc(O)c2cc(N(C=O)Cc3ccc(Cl)c(Cl)c3)ccc2n1	600 nM
Cc1nc(N)nc(O)c1N(Cc1ccc(Cl)c(Cl)c1)N=O	1300 nM
Nc1nc(O)c2nn(-c3cccc(C(=O)NCc4ccc5c(c4)CCO5)c3)nc2n1	550 nM
Nc1nc(O)c2nn(-c3cccc(C(=O)NCc4ccc5c(c4)OCO5)c3)nc2n1	310 nM
Nc1nc(O)c2nn(-c3cccc(C(=O)NCc4ccc(Oc5ccccc5)cc4)c3)nc2n1	22000 nM
NC1=NC(=O)C2N=C(S)N=C2N1 (configuration not stated)	1000 nM
Nc1nc(O)c2nn(-c3cccc(C(=O)NCc4ccc(-c5ccccc5)cc4)c3)nc2n1	25000 nM
Nc1nc(O)c2nn(-c3cccc(C(=O)NCCCCO)c3)nc2n1	2000 nM
Nc1nc(O)c2nn(-c3cccc(C(=O)NC[C@H]4CCCC[C@@H]4O)c3)nc2n1	320 nM
CCC(CO)(CO)CNC(=O)c1cccc(-n2nc3nc(N)nc(O)c3n2)c1	950 nM
Cn1c(N)nc(-c2ccccc2)c(Br)c1=O	38000 nM
Nc1nc(O)c2nn(-c3cccc(C(=O)NC[C@H]4CCCC[C@H]4O)c3)nc2n1	410 nM
Nc1nc(O)c2nn(-c3cccc(C(=O)NC[C@@H]4CCCCC[C@H]4O)c3)nc2n1	350 nM
CC(C)(CO)CNC(=O)c1cccc(-n2nc3nc(N)nc(O)c3n2)c1	730 nM
